Results on 25 molecules are retold here after ChEMBL document CHEMBL1152610, “3- and 6-Substituted 2-amino-4,5,6,7-tetrahydrothieno[2,3-c]pyridines as A1 adenosine receptor allosteric modulators and antagonists” (Bioorg Med Chem, 2009).

For assay [1], the target named is T1, Adenosine receptor A1 (Homo sapiens) (UniProt P30542).
T1 sequence (whole entry): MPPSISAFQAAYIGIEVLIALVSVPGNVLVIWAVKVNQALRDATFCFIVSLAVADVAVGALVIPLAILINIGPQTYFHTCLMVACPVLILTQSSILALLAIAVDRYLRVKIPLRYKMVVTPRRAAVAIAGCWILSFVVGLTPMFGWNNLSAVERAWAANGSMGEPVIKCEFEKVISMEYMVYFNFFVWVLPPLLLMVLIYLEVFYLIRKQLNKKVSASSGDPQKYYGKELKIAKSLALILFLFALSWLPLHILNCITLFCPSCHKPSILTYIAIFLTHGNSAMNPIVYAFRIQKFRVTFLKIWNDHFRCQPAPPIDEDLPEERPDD
Description: Allosteric modulatory activity at human adenosine A1 receptor expressed in CHOk1 cells assessed as [125I]-ABA-receptor-G protein ternary complex remaining after 10 mins of radioligand dissociation at 50 uM by dissociation kinetic binding assay. Format: cell-based. The method, boiled down: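 Membranes (10 μg) from CHO-K1 cells stably expressing human A1AR were equilibrated for 90 min at room temperature with 0.5 nM [125I]-ABA in 10 mM HEPES pH 7.2, 0.5 mM MgCl2 and 1 U/mL adenosine deaminase. Modulator (0.1–50 μM final) was added for 30 min. Dissociation was started with 100 μM orthosteric antagonist plus 25 μM GTPγS for 10 min, then samples were filtered and counted. K-score is the % specific binding remaining; EC50 comes from a variable-slope sigmoidal fit.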

Assay [2] deals with T2, Adenosine receptor A1 (Homo sapiens, UniProt P30542).
T2 sequence (P30542 whole entry): T1 sequence (whole entry)
Description: Allosteric modulatory activity at human adenosine A1 receptor expressed in CHOk1 cells assessed as drug level causing half maximal allosteric effect on [125I]-ABA dissociation from receptor-G protein ternary complex by dissociation kinetic binding assay. It counts as cell-based.

Assay [3] has as its target T1, Adenosine receptor A1 (Homo sapiens). In words: Agonist activity at human adenosine A1 receptor expressed in CHOk1 cells assessed as potentiation of R-PIA-induced ERK1/2 phosphorylation at 10 uM. Format: functional, cell-based. The gist of the method:
(§1)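 FlpIn-CHO cells stably expressing human A1AR were seeded at 50,000/well and kept in serum-free DMEM/20 mM HEPES for at least 4 h. They were pretreated for 30 min with 1 U/mL adenosine deaminase, then for 30 min at 37 °C with compound at 3 or 10 μM.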

For assay [4] the target is unchanged. In words: Agonist activity at human adenosine A1 receptor expressed in CHOk1 cells assessed as potentiation of R-PIA-induced ERK1/2 phosphorylation at 3 uM. It counts as functional, cell-based. The method, boiled down:
as §1

For assay [5] the target is unchanged. In words: Agonist activity at human adenosine A1 receptor expressed in CHOk1 cells assessed as induction of ERK1/2 phosphorylation at 10 uM relative to R-PIA. It counts as functional, cell-based. The gist of the method:
as §1

In assay [6] the target is T2, Adenosine receptor A1. In words: Antagonist activity at human adenosine A1 receptor expressed in CHOk1 cells assessed as inhibition of R-PIA-induced ERK1/2 phosphorylation. Format: functional, cell-based. Particulars: read-out: pA2 (converted). The gist of the method: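 Human A1AR FlpIn-CHO cells were serum-starved and pretreated for 30 min with 1 U/mL adenosine deaminase. Modulator (0.3, 1, 3, 10 or 30 μM) or none was then added for 30 min at 37 °C. Full R-PIA concentration–response curves followed, with 5 min stimulation. ERK1/2 phosphorylation was measured by AlphaScreen SureFire and normalized to the 6 min 3% FBS response.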

In general, EC50 refers to the concentration at which the effect is half-maximal.

Calls of active or inactive are those of the source. No cut-off for these calls is given here. Where only a bound is given, the exact number is not on record here.

On to `CN1CCc2c(sc(N)c2C(=O)NCc2ccccc2)C1`, for which, in assay [1], the Activity was 87.2%. In addition, at Adenosine receptor A1 [2], the EC50 amounted to 12 µM. Moreover, the result in assay [3], in assay [4] and in assay [5] was inactive.

As for `NNC(=O)c1c(N)sc2c1CCN(Cc1ccccc1)C2`, the Activity in assay [1] is 82.9%. Besides, the EC50 at Adenosine receptor A1 [2] turned out to be 8.9 µM. Moreover, the outcome in assay [3], in assay [4] and in assay [5] was inactive.

For the molecule `CCOC(=O)c1c(N)sc2c1CCN(C(=O)[C@H](Cc1ccccc1)NC(=O)OC(C)(C)C)C2`, the Activity in assay [1] is 82.5%. Besides, on Adenosine receptor A1 [2], the concentration for a half-maximal effect (EC50) is 7.2 µM. The result in assay [3], in assay [4] and in assay [5] was inactive. Also, the Kb on Adenosine receptor A1 [6] is 0.372 µM.

`Nc1sc2c(c1C(=O)NCc1cccc(C(F)(F)F)c1)CCN(Cc1ccccc1)C2`: the Activity in assay [1] was 46.9%. In addition, the EC50 at Adenosine receptor A1 [2] was determined as 15.5 µM. The outcome in assay [3], in assay [4] and in assay [5] was inactive.

Take `CC(C)(C)OC(=O)N1CCc2c(sc(N)c2C(=O)O)C1`: in assay [1], the Activity is 66.1%. In addition, on Adenosine receptor A1 [2], the EC50 is 12.1 µM. Further, the outcome in assay [3], in assay [4] and in assay [5] was inactive.

On to `CCOC(=O)c1c(N)sc2c1CCN(C(=O)[C@@H](Cc1ccc(Cl)cc1)N(C)C(=O)OC(C)(C)C)C2`, for which the Activity in assay [1] was 92.9%. Besides, the EC50 on Adenosine receptor A1 [2] came to 9.1 µM. The outcome in assay [3], in assay [4] and in assay [5] was inactive. Further, the Kb at Adenosine receptor A1 [6] is 1.82 µM.

As to `CN1CCc2c(sc(N)c2C(=O)NCc2cccc(Cl)c2)C1`, the Activity in assay [1] amounted to 88%. For the same molecule, the EC50 at Adenosine receptor A1 [2] was 13.2 µM. The result in assay [3], in assay [4] and in assay [5] was inactive.

As for `Nc1sc2c(c1C(=O)c1ccc(Cl)cc1)CCN(Cc1ccccc1)C2`, in assay [1], the Activity turned out to be 32.6%. In addition, the EC50 at Adenosine receptor A1 [2] is more than 20 µM. The outcome in assay [3] and in assay [4] was Active.

With `Nc1sc2c(c1C(=O)NCc1cccc(Cl)c1)CCN(Cc1ccccc1)C2`, the Activity in assay [1] is 36%. Moreover, the EC50 at Adenosine receptor A1 [2] is more than 20 µM. Also, the result in assay [3], in assay [4] and in assay [5] was inactive.

Regarding `CN1CCc2c(sc(N)c2C(=O)O)C1`, the Activity in assay [1] amounted to 77.1%. Besides, on Adenosine receptor A1 [2], the EC50 was 11.6 µM. Also, the outcome in assay [3], in assay [4] and in assay [5] was inactive.

For the molecule `CCOC(=O)c1c(N)sc2c1CCN(C)C2`, the Activity in assay [1] stood at 14.9%. Also, the EC50 on Adenosine receptor A1 [2] is more than 20 µM. Besides, the outcome in assay [3], in assay [4] and in assay [5] was inactive.

In the case of `CN1CCc2c(sc(N)c2C#N)C1`, in assay [1], the Activity is 14.8%. Further, the EC50 at Adenosine receptor A1 [2] is more than 20 µM. Also, the result in assay [3], in assay [4] and in assay [5] was inactive.

For the molecule `CCOC(=O)c1c(N)sc2c1CCN(C(=O)OC(C)(C)C)C2`, the Activity in assay [1] came out at 32.8%. Also, the EC50 at Adenosine receptor A1 [2] stood at 13.2 µM. The result in assay [3], in assay [4] and in assay [5] was inactive. Further, the Kb at Adenosine receptor A1 [6] is 0.832 µM.

Consider `NC(=O)c1c(N)sc2c1CCN(Cc1ccccc1)C2`, for which the Activity in assay [1] turned out to be 19.1%. Further, the EC50 on Adenosine receptor A1 [2] is more than 20 µM. Besides, the outcome in assay [3], in assay [4] and in assay [5] was inactive.

Consider `CN1CCc2c(sc(N)c2C(=O)NN)C1`, for which the Activity in assay [1] is 85.7%. Moreover, on Adenosine receptor A1 [2], the half-maximal effective concentration (EC50) amounted to 4.4 µM. In addition, the result in assay [3], in assay [4] and in assay [5] was inactive.

For `Nc1sc2c(c1C(=O)NNc1ccccc1)CCN(Cc1ccccc1)C2`, the Activity in assay [1] was 55.4%. For the same molecule, the EC50 on Adenosine receptor A1 [2] stood at 7.8 µM. In addition, the result in assay [3], in assay [4] and in assay [5] was inactive.

For the molecule `CCOC(=O)c1c(N)sc2c1CCN(C(=O)[C@H](CSC(c1ccccc1)(c1ccccc1)c1ccccc1)NC(=O)OC(C)(C)C)C2`, the Activity in assay [1] was determined as 93.2%. Besides, the EC50 at Adenosine receptor A1 [2] was 7.9 µM. Further, the outcome in assay [3], in assay [4] and in assay [5] was inactive.

For `N#Cc1c(N)sc2c1CCN(Cc1ccccc1)C2`, in assay [1], the Activity was 52%. Besides, at Adenosine receptor A1 [2], the EC50 is 15.2 µM. In addition, the result in assay [3], in assay [4] and in assay [5] was inactive.

`CC(C)(C)OC(=O)N1CCc2c(sc(N)c2C#N)C1`: in assay [1], the Activity was determined as 22.9%. In addition, at Adenosine receptor A1 [2], the EC50 is more than 20 µM. Moreover, the outcome in assay [3], in assay [4] and in assay [5] was inactive.

As to `CCOC(=O)c1c(N)sc2c1CCN(Cc1ccccc1)C2` [TINORIDINE], the Activity in assay [1] turned out to be 44.9%. Further, the concentration giving a half-maximal response (EC50) at Adenosine receptor A1 [2] is 10.3 µM. For the same molecule, the outcome in assay [3], in assay [4] and in assay [5] was inactive.

For the molecule `Nc1sc2c(c1C(=O)NCc1ccccc1)CCN(Cc1ccccc1)C2`, the Activity in assay [1] was 37.6%. For the same molecule, the EC50 on Adenosine receptor A1 [2] amounted to 13.1 µM. Moreover, the result in assay [3], in assay [4] and in assay [5] was inactive.

As for `CCOC(=O)c1c(N)sc2c1CCNC2`, the Activity in assay [1] is 58.5%. On Adenosine receptor A1 [2], the EC50 amounted to 11.7 µM. Besides, the outcome in assay [3], in assay [4] and in assay [5] was inactive.

Regarding `CN1CCc2c(sc(N)c2C(N)=O)C1`, the Activity in assay [1] was 19.8%. Also, at Adenosine receptor A1 [2], the EC50 was more than 20 µM. The result in assay [3], in assay [4] and in assay [5] was inactive.

For the molecule `Nc1sc2c(c1C(=O)O)CCN(Cc1ccccc1)C2`, in assay [1], the Activity worked out at 68.3%. Moreover, on Adenosine receptor A1 [2], the EC50 came to 8 µM. Further, the result in assay [3], in assay [4] and in assay [5] was inactive.

`CN1CCc2c(sc(N)c2C(=O)NNc2ccccc2)C1`: in assay [1], the Activity was 83.1%. Also, the EC50 at Adenosine receptor A1 [2] was 11.5 µM. Moreover, the result in assay [3], in assay [4] and in assay [5] was inactive.
